Experimental data from publication PMC7906539 (Medicinal chemistry research : an international journal for …, 2020).
Converted amounts (≈) assume the structure as drawn. “Also recorded” adds a separate entry of the source.

Experiments:
[1] = molecular target: His-mHtt and GST-CaM (CaM–mHtt interaction) (Homo sapiens, UniProt P0DP23+P42858); assay: CaM/mHtt AlphaScreen binding assay; details: read-out: AlphaScreen CaM–mHtt, IC50; triplicate
In short: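 His-mHtt (10 nM) preincubated 30 min with test compound, then GST-CaM (10 nM) added for 60 min at room temperature. Ni-chelate acceptor (10 μg/mL) and glutathione donor beads (15 μg/mL) are added for 2 h, then Alpha counts are read. Final 300–0.002 μM, triplicate; % inhibition normalized to DMSO controls.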

SH-SY5Y cells = assay: Cytotoxicity assay; type: cell-based; details: SH-SY5Y cells, 24 h incubation, CellTiter-Glo
In short: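 SH-SY5Y cells seeded at 6000/well in 1:1 EMEM/F12 with 10% FBS. Exposure 24 h at 37 °C, then CellTiter-Glo luminescence read. Percent cytotoxicity normalized to DMSO controls.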

[2] = molecular target: death-associate protein kinase 1 (DAPK1) (Homo sapiens, UniProt P53355); assay: CaM-dependent kinase assay; type: biochemical; details: single concentration of 100 μM, in the presence of CaM
In short: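 Recombinant DAPK1 (25 ng), run with ADP-Glo at 5 μM ATP with native swine myelin basic protein as substrate, in the presence of CaM. Test compound is added at a single 100 μM (DMSO) and reacted 60 min at room temperature. Luminescence is read, and activity is expressed as percent of the no-compound reaction. Three experiments, ≥2 replicates each; mean ± SEM.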

[3] = system: calcium/CaM-dependent kinase 2γ (CaMK2γ); assay: CaM-dependent kinase assay; type: biochemical, Human; details: single concentration of 100 μM, in the presence of CaM
In short: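 ADP-Glo reaction with CaMK2γ (12 ng), 25 μM ATP and Autocamtide-2 substrate, carried out with CaM present. Test compound is at a single 100 μM from DMSO; incubation 60 min at room temperature. Luminescent readout gives percent enzyme activity relative to the reaction without compound. Run three times with at least two replicates per experiment; mean ± SEM.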

[4] = system: mHtt toxicity in PC12 cells; assay: Protection against mHtt toxicity in neuronal cell model for HD; type: cell-based; details: three different concentrations
In short: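 Each experiment run at least three times; values reported as mean ± standard error of the mean.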

Kinetic solubility = type: physicochemical
PAMPA permeability = type: in vitro ADME

Sequence of His-mHtt and GST-CaM (CaM–mHtt interaction) (P42858 whole entry, one chain of several): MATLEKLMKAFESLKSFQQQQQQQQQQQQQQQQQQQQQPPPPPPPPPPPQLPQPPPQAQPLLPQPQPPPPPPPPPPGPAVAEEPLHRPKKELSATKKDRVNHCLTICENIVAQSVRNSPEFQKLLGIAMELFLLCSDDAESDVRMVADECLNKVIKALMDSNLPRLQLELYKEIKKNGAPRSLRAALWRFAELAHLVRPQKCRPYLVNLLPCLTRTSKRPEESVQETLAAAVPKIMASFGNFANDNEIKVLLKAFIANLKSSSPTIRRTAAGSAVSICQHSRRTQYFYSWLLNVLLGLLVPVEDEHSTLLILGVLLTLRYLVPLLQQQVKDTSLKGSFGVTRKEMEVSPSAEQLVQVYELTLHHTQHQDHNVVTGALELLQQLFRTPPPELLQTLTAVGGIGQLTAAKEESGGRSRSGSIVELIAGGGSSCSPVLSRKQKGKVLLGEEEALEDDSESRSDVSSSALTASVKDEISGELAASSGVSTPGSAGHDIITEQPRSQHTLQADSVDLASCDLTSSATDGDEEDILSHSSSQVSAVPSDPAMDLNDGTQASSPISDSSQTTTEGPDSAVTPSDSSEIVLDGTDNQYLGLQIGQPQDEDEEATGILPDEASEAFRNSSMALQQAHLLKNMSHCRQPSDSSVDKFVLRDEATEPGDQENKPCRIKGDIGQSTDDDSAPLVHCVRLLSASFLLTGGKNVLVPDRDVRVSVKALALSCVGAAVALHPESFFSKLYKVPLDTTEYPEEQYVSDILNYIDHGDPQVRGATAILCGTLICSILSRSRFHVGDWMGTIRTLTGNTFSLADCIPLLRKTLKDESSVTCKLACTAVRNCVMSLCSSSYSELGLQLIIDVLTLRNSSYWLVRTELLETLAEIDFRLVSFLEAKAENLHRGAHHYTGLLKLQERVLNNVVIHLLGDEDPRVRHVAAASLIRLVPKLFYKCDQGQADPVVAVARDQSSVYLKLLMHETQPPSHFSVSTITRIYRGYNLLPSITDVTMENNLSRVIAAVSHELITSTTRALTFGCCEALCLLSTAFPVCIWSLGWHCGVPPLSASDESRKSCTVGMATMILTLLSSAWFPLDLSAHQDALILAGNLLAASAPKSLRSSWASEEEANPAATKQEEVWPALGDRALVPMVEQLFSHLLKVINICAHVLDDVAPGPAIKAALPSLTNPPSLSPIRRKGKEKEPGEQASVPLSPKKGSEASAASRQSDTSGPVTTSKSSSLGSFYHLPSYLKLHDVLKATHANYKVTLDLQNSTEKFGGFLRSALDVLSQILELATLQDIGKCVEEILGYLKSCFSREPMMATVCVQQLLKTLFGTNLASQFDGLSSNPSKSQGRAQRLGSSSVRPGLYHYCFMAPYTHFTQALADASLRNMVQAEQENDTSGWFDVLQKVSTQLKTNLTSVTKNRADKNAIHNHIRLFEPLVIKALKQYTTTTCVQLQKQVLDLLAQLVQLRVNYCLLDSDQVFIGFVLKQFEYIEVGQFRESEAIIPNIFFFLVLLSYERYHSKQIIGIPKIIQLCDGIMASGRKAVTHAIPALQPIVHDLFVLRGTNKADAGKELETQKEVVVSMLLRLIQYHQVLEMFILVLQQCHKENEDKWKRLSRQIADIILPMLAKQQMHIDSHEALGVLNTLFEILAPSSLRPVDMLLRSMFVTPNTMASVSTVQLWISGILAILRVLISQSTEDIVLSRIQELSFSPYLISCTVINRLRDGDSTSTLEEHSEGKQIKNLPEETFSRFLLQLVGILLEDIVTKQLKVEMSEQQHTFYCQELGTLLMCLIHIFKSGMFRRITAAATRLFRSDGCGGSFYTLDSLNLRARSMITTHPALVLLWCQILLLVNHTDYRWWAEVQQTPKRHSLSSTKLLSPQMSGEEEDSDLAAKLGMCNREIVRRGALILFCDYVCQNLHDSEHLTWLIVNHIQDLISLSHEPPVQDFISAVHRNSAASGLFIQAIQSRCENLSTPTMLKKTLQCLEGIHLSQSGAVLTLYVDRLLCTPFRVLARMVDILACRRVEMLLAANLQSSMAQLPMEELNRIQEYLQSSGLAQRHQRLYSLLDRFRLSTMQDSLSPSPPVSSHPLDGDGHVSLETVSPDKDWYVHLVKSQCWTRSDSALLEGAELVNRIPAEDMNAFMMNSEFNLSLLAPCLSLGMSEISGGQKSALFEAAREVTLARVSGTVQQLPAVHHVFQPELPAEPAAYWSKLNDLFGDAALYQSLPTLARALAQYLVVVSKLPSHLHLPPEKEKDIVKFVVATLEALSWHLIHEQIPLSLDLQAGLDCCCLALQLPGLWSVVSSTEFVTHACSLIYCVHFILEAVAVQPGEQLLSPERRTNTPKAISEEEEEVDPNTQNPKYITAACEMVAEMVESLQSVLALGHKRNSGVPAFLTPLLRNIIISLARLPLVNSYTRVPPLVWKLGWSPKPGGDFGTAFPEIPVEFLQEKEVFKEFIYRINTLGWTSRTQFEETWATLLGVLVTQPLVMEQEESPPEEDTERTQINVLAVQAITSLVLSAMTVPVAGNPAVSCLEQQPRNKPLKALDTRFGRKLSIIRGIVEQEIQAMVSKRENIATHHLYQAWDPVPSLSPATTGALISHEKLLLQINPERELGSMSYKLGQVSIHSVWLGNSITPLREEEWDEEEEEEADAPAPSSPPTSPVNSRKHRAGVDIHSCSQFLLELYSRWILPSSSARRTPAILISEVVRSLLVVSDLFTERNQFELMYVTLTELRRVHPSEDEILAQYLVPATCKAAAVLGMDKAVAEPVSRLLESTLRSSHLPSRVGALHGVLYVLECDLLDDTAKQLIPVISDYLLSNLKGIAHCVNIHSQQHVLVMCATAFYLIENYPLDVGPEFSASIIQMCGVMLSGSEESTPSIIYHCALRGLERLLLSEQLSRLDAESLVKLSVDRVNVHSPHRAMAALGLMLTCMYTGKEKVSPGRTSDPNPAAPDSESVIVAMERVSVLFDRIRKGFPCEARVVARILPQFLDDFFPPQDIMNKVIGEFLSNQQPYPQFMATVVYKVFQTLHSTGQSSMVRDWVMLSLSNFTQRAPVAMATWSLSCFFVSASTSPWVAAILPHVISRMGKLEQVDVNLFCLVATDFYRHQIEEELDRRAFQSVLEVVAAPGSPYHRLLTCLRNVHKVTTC
Sequence of death-associate protein kinase 1 (DAPK1) (P53355 1-363): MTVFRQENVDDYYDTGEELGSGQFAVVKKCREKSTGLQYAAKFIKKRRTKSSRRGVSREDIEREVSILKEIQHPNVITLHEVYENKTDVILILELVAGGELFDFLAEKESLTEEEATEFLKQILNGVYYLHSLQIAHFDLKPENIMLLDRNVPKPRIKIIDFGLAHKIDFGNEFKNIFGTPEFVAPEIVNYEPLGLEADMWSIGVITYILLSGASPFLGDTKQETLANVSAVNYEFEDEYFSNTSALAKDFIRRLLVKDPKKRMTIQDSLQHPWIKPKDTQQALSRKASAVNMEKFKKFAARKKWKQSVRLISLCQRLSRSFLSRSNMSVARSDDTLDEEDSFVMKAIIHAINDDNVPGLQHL

With `C=C1CCN([C@@H](CC(C)C)C(=O)NCCc2ccc(Cl)c(Cl)c2)S(=O)(=O)c2ccccc21` [Compound 9h, (S)-N-(3,4-Dichlorophenethyl)-4-methyl-2-(5-methylene-1,1-dioxido-4,5-dihydrobenzo[f][1,2]thiazepin-2(3H)-yl) pentanamide] the IC50 [1] was 550 nM, the “Cytotoxicity (SH-SY5Y cells, 24 h)” value (SH-SY5Y cells) was greater than 300 µM and the “Inhibition of DAPK1 enzyme activity (in words)” value [2] was “but not DAPK1 activity”. The “Inhibition of CaMK2γ enzyme activity (in words)” value [3] was “statistically significant impact; also recorded: statistically significant effect on inhibition”, the “Protection against mHtt toxicity (in words)” value [4] was “barely measurable activity; also recorded: do not show protection; also recorded: did not show any significant effect” and the kinetic solubility (Kinetic solubility) was 0.6 µM (≈ 0.297 µg/mL). For the same molecule, the “permeability (PAMPA assay)” value (PAMPA permeability) was 0.76 ×10⁻⁶ cm/s.
